Screening data from PubChem.
TRPC4 block: inhibitors of mouse TRPC4 channel | HEK293 TRPC4beta/mu-opioid, DAMGO-evoked Fluo4 calcium flux; hits give low values | B-score at 10 µM | 0.39% of 300,000 active | AID 2247;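 active = B-score over 3 SD under the library average, no early fluorescence shift, positive overall ratio signal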
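material = TRPC4beta/mu-opioid receptor HEK293 cell line | probe or stimulus = sequential submaximal and maximal DAMGO stimulation | compound dosing = one concentration per compound | measured by = Fluo4 Ca2+ flux fluorescence | evaluation = integrated fluorescence ratio relative to baseline, converted to per-well B score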
TRPC6 act: activates the mouse TRPC6 cation channel. Q61143. HEK293-TRPC6 membrane potential dye fluorescence; hits give high values. B-score at 10 µM. 0.13% of 310,000 active;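 active = B-score of the integrated fluorescence ratio above library mean plus 3 SD, and starting fluorescence ratio within library mean plus 5 SD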;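 also: higher score means more depolarization so channel activation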
TRPC6 inh: mouse TRPC6 channel inhibition; 1.1% of 310,000 active; AID 2553; B-score at 10 µM; HEK293-TRPC6, membrane potential dye, ACh-evoked depolarization; hits give low values; Q61143;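 active = B-score under library mean minus 3 SD, initial fluorescence not abnormally high, positive integrated signal ratio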;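 also: B-score derived from integrated fluorescence ratio over the kinetic read; more negative B-score means stronger inhibition of depolarization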
TRPC4 potent: TRPC4 (mouse) allosteric potentiation | Q9QUQ5 | HEK293 TRPC4beta/mu-opioid, DAMGO EC20, Fluo-4 Ca2+ flux; hits give high values | B-score at 10 µM | 0.42% of 310,000 active | AID 2227;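 active = B-score of calcium response area above 5 SD of library B-scores, with initial fluorescence ratio within 5 SD of library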;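 also: B-score of integrated fluorescence ratio over time as area under calcium response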
TRPC4 act: activators of mouse TRPC4 channel. Q9QUQ5. HEK293 TRPC4beta/mu-opioid, Fluo4 calcium fluorescence; hits give high values. B-score at 10 µM. 0.49% of 310,000 active;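 active = B-score above 5 SD of library B-scores, and initial fluorescence ratio not above library mean plus 5 SD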;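 also: positive B-score marks a calcium rise read as TRPC4 activation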
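Assay system: HEK293 stable line with TRPC4beta plus mu-opioid receptor. Times: dye 45 min RT, read 110 s. Measured by: kinetic Fluo4 calcium fluorescence. Measure: B score of integrated ratio. Controls: assay buffer as low control, maximal DAMGO as high control.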
HEK293 MPD ctr: counter-screen for TRPC6 modulators: effect in parental HEK293 cells | AID 488924 | membrane potential dye fluorescence | 51% of 2,400 active | shares compounds with TRPC6 inh | membrane potential signal change, % at 10 µM;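 active = membrane potential signal moves up or down beyond 5 SD from buffer-only wells, on both duplicate plates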
HEK293 MPD ctr 2: parental HEK293 nonspecific activity of TRPC6 modulators, second screen. shares compounds with TRPC6 inh. membrane potential dye fluorescence; after compound, maximal acetylcholine stimulation. inhibition, % at 10 µM. 14% of 2,400 active. AID 488926;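 active = membrane potential signal drops by more than 5 SD from the mean control signal, in both duplicate plates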;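 also: plate controls were acetylcholine ECmax control wells for no effect and buffer only wells for full effect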
TRPC4/MOR mod: tests whether TRPC6 modulators also affect mouse TRPC4. shares compounds with TRPC6 inh. HEK293 TRPC4/mu-opioid, membrane potential fluorescence. percent change from control (negative = decrease, positive = increase), % at 10 µM. 69% of 2,400 active. AID 488927;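 active = membrane potential signal moved up or down beyond 5 SD of buffer control wells, in both duplicate plates, actives on both sides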;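 also: plate controls were assay buffer wells for no effect and DAMGO maximal-effect wells for full effect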
TRPC4/MOR inh 2: second selectivity test of TRPC6 modulators against mouse TRPC4 | shares compounds with TRPC6 inh | HEK293 TRPC4/mu-opioid, membrane potential dye fluorescence; stimulated with maximal-effect DAMGO | inhibition, % at 10 µM | 55% of 2,400 active | AID 488928;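 active = drop in membrane potential signal beyond 5 SD of the control wells in both duplicate plates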;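 also: TRPC4 counter screen for TRPC6 hits run under conditions tuned for TRPC6 not TRPC4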
TRPC6 inh conf: mouse TRPC6 inhibitor confirmation; HEK293-TRPC6, membrane potential dye, ACh-evoked depolarization; shares compounds with TRPC6 inh; 43% of 3,300 active; inhibition, % at 10 µM;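 active = fluorescence ratio falls more than 5 SD below the full-stimulation control mean, in both duplicate runs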;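 also: integrated fluorescence ratio of peak minus minimum over baseline after agonist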
TRPC6 act conf: confirmation of mouse TRPC6 activators; shares compounds with TRPC6 inh; HEK293-TRPC6 membrane potential dye fluorescence, FDSS; activation, % at 10 µM; 11% of 2,800 active;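 active = ratio signal rise beyond 5 SD above unstimulated control wells' mean, seen in both duplicate runs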;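 also: plate controls were buffer EC0 wells for no effect and acetylcholine ECmax response for full effect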
* marks the source's active call; other numbers are inactive results; i = inactive; / = no result shown. An excerpt weighted towards active compounds, which were near 2.3% of everything screened.

SMILES	TRPC4 block	TRPC6 act	TRPC6 inh	TRPC4 potent	TRPC4 act	HEK293 MPD ctr	HEK293 MPD ctr 2	TRPC4/MOR mod	TRPC4/MOR inh 2	TRPC6 inh conf	TRPC6 act conf
CCC(C)(C)n1nnnc1C(c1ccc2ncccc2c1)N1CCCCCC1 (stereo not given)	i	i	-5.1*	i	i	i	i	28%*	33%*	i	/
O=C1OCCN1CCNCc1cn(-c2ccc(F)cc2)nc1-c1ccccc1Cl	i	i	i	i	i	/	/	/	/	/	/
O=C(CNc1ccccc1)Nc1cccc2ccccc12	i	i	i	i	i	/	/	/	/	/	/
CN(C)C(CNc1ccc(S(C)(=O)=O)cc1[N+](=O)[O-])Cc1ccccc1 (stereo not given)	i	i	-5.1*	i	i	i	i	i	32%*	i	i
CC(C)(C)C1CCC(=O)N(CCSc2ccccc2)CC1 (stereo not given)	i	i	-5.2*	i	i	190%*	i	44%*	i	i	/
CN1CCN(c2ccc([N+](=O)[O-])cc2NC(=O)c2ccccc2)CC1	i	i	-6.4*	i	i	-323%*	i	-50%*	36%*	i	i
NCC(c1ccccc1)(c1ccccc1)c1ccccc1	-8*	i	-6.6*	i	117*	i	i	18%*	74%*	42%*	i
CN(NS(=O)(=O)c1ccc(Cl)cc1)c1nc(C(F)(F)F)nc2ccccc12	i	i	-5.6*	i	i	i	i	i	i	i	i
O=C(CN1CCN(c2ncccn2)CC1)N1CCCC1	i	i	-5.3*	i	i	i	i	i	i	i	i
CCOC(=O)N1CCc2c(sc(NC(=O)CN3CCOCC3)c2C(=O)Nc2ccccc2)C1	i	i	i	i	i	/	/	/	/	/	/
CC(=O)Nc1cc(O)cc(O)c1	i	i	i	i	i	/	/	/	/	/	/
COC(=O)[C@@H](NC(=O)N1CCN(c2cccc(C(F)(F)F)c2)CC1)C(C)C	i	i	-6.4*	i	i	i	i	i	i	i	i
CCc1nc2ccc(C)cc2c(C(=O)NC2CCCCC2C)c1C (stereo not given)	i	14*	i	i	i	426%*	i	102%*	31%*	i	148%*
COc1ccc(NCc2nnc(SCC(=O)Nc3cccc(C)c3)o2)cc1	i	i	-6.3*	i	i	i	i	i	i	i	i
CC(=O)c1cnc(Nc2nc(C)c3ccc(C)cc3n2)nc1C	i	i	-5.7*	i	i	-154%*	81%*	-20%*	i	i	i
CCS(=O)(=O)c1nc(S(=O)(=O)c2ccc(Cl)cc2)c(N2CCc3ccccc3C2)s1	i	i	i	i	i	/	/	/	/	/	/
Cc1ccc(CNC(=O)c2cc3c(=O)n(C)c4ccccc4c3n2C)cc1	i	i	i	i	i	/	/	/	/	/	/
